Laboratory results from ChEMBL document CHEMBL1129496, “3-and 4-substituted 4H-pyrido[4,3-e]-1,2,4-thiadiazine 1,1-dioxides as potassium channel openers: synthesis, pharmacological evaluation, and structure-activity relationships” (1996).
Activity calls are given as the source filed them. The calls are words filed in the database; no cut-off is given here.

Assays:
Type in all cases: functional
Rattus norvegicus [1] = species on record: Rattus norvegicus; experiment: Percentage residual insulin release by the compound at 10 uM from rat pancreatic islets
Outline: (§1)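 Rat pancreatic islets in groups of 10 were preincubated 30 min at 37 °C in bicarbonate salt medium with 2.8 mM glucose and 0.5% dialyzed albumin, gassed with 95% O2/5% CO2. They were then incubated 90 min at 37 °C with 16.7 mM glucose plus test drug. Insulin was measured by radioimmunoassay against a rat insulin standard and reported as % residual release.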

Rattus norvegicus [2] = species on record: Rattus norvegicus; experiment: Residual insulin release from rat pancreatic islets at a concentration of 50 uM; outline: as §1
Rattus norvegicus [3] = species on record: Rattus norvegicus; experiment: Percentage residual insulin release by the compound at 1 uM from rat pancreatic islets; outline: as §1
Rattus norvegicus [4] = species on record: Rattus norvegicus; experiment: Percentage of residual contractile response in isolated rat aorta; +++ indicates that a maximal vasorelaxant activity was observed at 500 uM
Rattus norvegicus [5] = species on record: Rattus norvegicus; experiment: Effective dose to give 50% relaxation of the KCl induced contraction
Outline: (§2)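 Endothelium-denuded transverse aortic rings (3-4 mm) from fed Wistar rats (250-300 g), held at 36 ± 1 °C under 95% O2/5% CO2. After 60 min equilibration they were contracted with 30 mM KCl. At the plateau (1-2 g), drug was added cumulatively until maximal relaxation or 1 mM. Isometric tension was recorded. ED50 was read graphically from each curve. Mean ± sem of 3-12 experiments.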

Rattus norvegicus [6] = species on record: Rattus norvegicus; experiment: Percentage of residual contractile response at 500 uM from isolated rat aorta
Rattus norvegicus [7] = species on record: Rattus norvegicus; experiment: Effective dose to give 50% relaxation of KCl induced concentration; outline: as §2
Rattus norvegicus [8] = species on record: Rattus norvegicus; experiment: Effective dose concentration by the compound to give 50% relaxation of KCl induced concentration; outline: as §2
Rattus norvegicus [9] = species on record: Rattus norvegicus; experiment: Percentage residual insulin release by the compound at 1(uM from rat pancreatic islets; conditions: in the assay text read “10(uM” for “1(uM”; outline: as §1

| Compound | Residual insulin secretion (Rattus norvegicus [2]) [%] | Residual contractile activity (Rattus norvegicus [4]) | Residual contractile activity (Rattus norvegicus [6]) [%] | other results |
| --- | --- | --- | --- | --- |
| CC(NC1=NS(=O)(=O)c2cc(Cl)ccc2N1)C(C)(C)C (stereo not given) | 9.3 | maximal vasorelaxant activity was observed at 500 uM | – | Residual insulin secretion (Rattus norvegicus [1]): 46.9%; Residual insulin secretion (Rattus norvegicus [3]): 87.7%; ED50 (Rattus norvegicus [5]): 10 µM |
| O=S1(=O)N=C(C(F)(F)F)Nc2ccncc21 | 90.4 | – | 96 | – |
| O=S1(=O)N=C(NN2CCOCC2)Nc2ccncc21 | 98.8 | – | 93 | – |
| CC(NC1=NS(=O)(=O)c2cnccc2N1)C(C)(C)C (stereo not given) | 10.3 | maximal vasorelaxant activity was observed at 500 uM | – | Residual insulin secretion (Rattus norvegicus [1]): 41%; Residual insulin secretion (Rattus norvegicus [3]): 70%; ED50 (Rattus norvegicus [5]): 104 µM |
| NC1=NS(=O)(=O)c2cnccc2N1 | – | – | 77 | – |
| CCCCNC1=NS(=O)(=O)c2cnccc2N1 | – | – | 74 | Residual insulin secretion (Rattus norvegicus [1]): 82% |
| CCCC1=NS(=O)(=O)c2cnccc2N1 | 85.1 | – | 77 | – |
| CC1=NS(=O)(=O)c2cnccc2N1C1CCCCCCC1 | 90.6 | maximal vasorelaxant activity was observed at 500 uM | – | ED50 (Rattus norvegicus [7]): 248 µM |
| CC1=NS(=O)(=O)c2cnccc2N1N1C2CCCC1CC2 | 71.9 | – | 53 | – |
| O=S1(=O)N=CNc2ccncc21 | 99.5 | – | 94 | – |
| O=S1(=O)N=C(C2CCCC2)Nc2ccncc21 | 99.3 | maximal vasorelaxant activity was observed at 500 uM | – | ED50 (Rattus norvegicus [8]): 257 µM |
| CC(C)NC1=NS(=O)(=O)c2cnccc2N1 | 42.6 | – | 89 | – |
| CC1=NS(=O)(=O)c2cnccc2N1C1CCCCC1 | 87.9 | – | 52 | – |
| CC(C)C(C)NC1=NS(=O)(=O)c2cnccc2N1 (stereo not given) | 8.6 | Active | – | ED50 (Rattus norvegicus [5]): 302 µM |
| CC1=NS(=O)(=O)c2cnccc2N1C | 109 | – | 94 | – |
| CC1=NS(=O)(=O)c2cnccc2N1C(C)C | 68.1 | – | 86 | – |
| CN1CCN(C2=NS(=O)(=O)c3cnccc3N2)CC1 | 90.6 | maximal vasorelaxant activity was observed at 500 uM | – | ED50 (Rattus norvegicus [5]): 125 µM |
| CCC(C)NC1=NS(=O)(=O)c2cnccc2N1C (stereo not given) | 81 | – | 61 | – |
| CC1=NS(=O)(=O)c2cnccc2N1 | 100.4 | – | 92 | – |

| Compound | Residual insulin secretion (Rattus norvegicus [2]) [%] | Residual contractile activity (Rattus norvegicus [4]) | Residual contractile activity (Rattus norvegicus [6]) [%] | other results |
| --- | --- | --- | --- | --- |
| CC1=NS(=O)(=O)c2cnccc2N1N1CCOCC1 | 93.5 | – | 89 | – |
| CCC1=NS(=O)(=O)c2cnccc2N1 | 90.2 | – | 74 | – |
| O=S1(=O)N=C(NC2CCCCC2)Nc2ccncc21 | – | – | 40 | – |
| CCCNC1=NS(=O)(=O)c2cnccc2N1 | – | – | 88 | – |
| CCC(C)NC1=NS(=O)(=O)c2cc(Cl)ccc2N1 (stereo not given) | 5.5 | maximal vasorelaxant activity was observed at 500 uM | – | Residual insulin secretion (Rattus norvegicus [1]): 19.9%; Residual insulin secretion (Rattus norvegicus [3]): 85.4%; ED50 (Rattus norvegicus [5]): 25 µM |
| CC1=NS(=O)(=O)c2cc(Cl)ccc2N1C | 83.9 | – | – | – |
| CC(C)C(C)NC1=NS(=O)(=O)c2cnccc2N1C (stereo not given) | 95.4 | – | 69 | – |
| O=S1(=O)N=C(NC2CCCC2)Nc2ccncc21 | 31.6 | – | 60 | – |
| CC(C)(C)C1=NS(=O)(=O)c2cnccc2N1 | 81.1 | maximal vasorelaxant activity was observed at 500 uM | – | ED50 (Rattus norvegicus [8]): 258 µM |
| CCNC1=NS(=O)(=O)c2cnccc2N1 | 59.2 | – | 87 | – |
| CC(C)C(C)NC1=NS(=O)(=O)c2cc(Cl)ccc2N1 (stereo not given) | 11 | maximal vasorelaxant activity was observed at 500 uM | – | ED50 (Rattus norvegicus [5]): 32 µM |
| CC(C)C1=NS(=O)(=O)c2cnccc2N1 | 79.7 | – | 71 | – |
| O=S1(=O)NC(C2CCCC2)=Nc2ccc(Cl)cc21 | 14.1 | maximal vasorelaxant activity was observed at 500 uM | – | ED50 (Rattus norvegicus [8]): 2.8 µM |
| CC1=Nc2ccc(Cl)cc2S(=O)(=O)N1 [DIAZOXIDE] | – | Active | – | Residual insulin secretion (Rattus norvegicus [1]): 70%; ED50 (Rattus norvegicus [5]): 21 µM |
| CC(C)NC1=NS(=O)(=O)c2cnccc2N1C | 79.4 | – | 84 | – |
| CCCCN(C)C1=NS(=O)(=O)c2cnccc2N1 | 76.1 | – | 47 | – |
| CC(C)CNC1=NS(=O)(=O)c2cnccc2N1 | – | maximal vasorelaxant activity was observed at 500 uM | – | ED50 (Rattus norvegicus [5]): 205 µM |
| CC(NC1=NS(=O)(=O)c2cnccc2N1C)C(C)(C)C (stereo not given) | 88.5 | – | 74 | – |
| CCC(C)NC1=NS(=O)(=O)c2cnccc2N1 (stereo not given) | 9.4 | – | 34 | Residual insulin secretion (Rattus norvegicus [9]): 49% |
